Screens as filed in PubChem.
OX1R antag-1 – antagonists of human orexin 1 receptor; inhibition, % at 5 µM; AID 434989; O43613; CHO/OX1R cells, Fluo-8 calcium fluorescence, orexin A; 330,000 compounds, 0.43% hits;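 active = inhibition above its plate's threshold, mean inhibition of all tested compounds on the plate plus 3 SD, cut at about 37% in these data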;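 note: 0% = orexin A challenge wells and 100% = SB-334867-A antagonist wells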
Target sequence (O43613 whole entry, looked up): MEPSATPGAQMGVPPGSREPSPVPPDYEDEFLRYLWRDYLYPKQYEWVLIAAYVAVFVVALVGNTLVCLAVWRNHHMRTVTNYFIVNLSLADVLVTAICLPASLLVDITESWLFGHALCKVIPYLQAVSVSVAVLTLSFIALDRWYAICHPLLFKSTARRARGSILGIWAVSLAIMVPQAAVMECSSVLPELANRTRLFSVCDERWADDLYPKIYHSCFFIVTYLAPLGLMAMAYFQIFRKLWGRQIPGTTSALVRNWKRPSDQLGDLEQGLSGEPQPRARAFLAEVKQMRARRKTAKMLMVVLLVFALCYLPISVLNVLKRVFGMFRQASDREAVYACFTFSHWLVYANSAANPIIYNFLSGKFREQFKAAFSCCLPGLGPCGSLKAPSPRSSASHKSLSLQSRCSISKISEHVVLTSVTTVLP
OX1R antag-2 – blocks the human orexin 1 receptor; OX1R-expressing cells, FRET antagonist read-out; inhibition, % at 6.6 µM; 330,000 compounds, 1.8% hits; in the data active = inhibition mostly above about 38%, no sharp cut-off; inactive = mostly below about 40%;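 note: 0% = agonist challenge alone and 100% = reference antagonist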
CHO parental Ca – counter-screen for OX1R antagonists: effect in parental CHO cells. inhibition, % at 5.6 µM. 330,000 compounds, 0.63% hits. parental CHO-K1, ATP-induced calcium, Fluo-8 fluorescence;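 active = inhibition above that plate's mean sample inhibition plus 3 SD, cut at about 26% in these data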;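 note: 0% = ATP-challenged DMSO wells and 100% = DMSO wells without ATP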
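Assay system – parental CHO cells · Reagent – ATP stimulus · Detection – intracellular calcium via Fluo-8 no-wash fluorescent dye · Evaluation – percent inhibition of ATP-evoked calcium rise, normalized to controls · Controls – ATP wells versus no-ATP DMSO wells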
TAAR1 ag – agonists of human TAAR1; CHO RD-HGA16 TAAR1, Fluo-8 calcium fluorescence; vehicle wells 0%, saturating PEA agonist 100%; AID 624467; activation, % at 3 µM; 360,000 compounds, 0.99% hits; Q96RJ0;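 active = activation above the mean activation of all test compounds in the run plus 3 SD, cut at about 38% in these data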
Target sequence (Q96RJ0 whole entry, looked up): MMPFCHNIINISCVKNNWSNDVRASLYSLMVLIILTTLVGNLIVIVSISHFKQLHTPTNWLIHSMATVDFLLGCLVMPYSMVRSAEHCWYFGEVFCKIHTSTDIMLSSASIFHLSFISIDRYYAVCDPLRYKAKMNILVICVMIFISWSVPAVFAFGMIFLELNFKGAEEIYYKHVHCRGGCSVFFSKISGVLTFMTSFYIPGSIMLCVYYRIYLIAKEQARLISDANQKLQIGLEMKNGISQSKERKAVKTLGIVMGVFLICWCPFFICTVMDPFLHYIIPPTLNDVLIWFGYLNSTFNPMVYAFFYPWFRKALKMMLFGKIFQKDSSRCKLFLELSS
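Test system: RD-HGA16 (CHO) cells co-expressing Gα16 and hTAAR1 / Benchmarks: DMSO vehicle as 0%, PEA at EC100 as 100% / Repeats: no replicates (n 1) / Measure: % activation from peak over basal fluorescence ratio, DMSO-to-PEA scaled / Timing: 17-24 h plating, Fluo-8 75 min 37 °C, 30 min RT / Technique: kinetic Fluo-8 calcium fluorescence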
GPR7 antagonist – human neuropeptides B/W receptor 1 antagonism; inhibition, % at 4.4 µM; 290,000 compounds, 1.1% hits; GPR7-expressing cells, fluorescence antagonist assay; P48145; in the data active = inhibition above about 16%, passing the limit was not always enough;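 note: cells stimulated with the agonist NPW; 0% = agonist with vehicle and 100% = vehicle without agonist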
TAAR1 antag – human TAAR1 antagonism | CHO RD-HGA16 TAAR1, Fluo-8 calcium fluorescence, antagonist | inhibition, % at 3 µM | 360,000 compounds, 1.5% hits;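 active = inhibition above a per-plate cutoff, the mean inhibition of test compounds on that plate plus 3 SD, cut at about 49% in these data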;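 note: 0% = DMSO plus EC80 beta-PEA response and 100% = DMSO alone without agonist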
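test system = CHO RD-HGA16 cells bearing hTAAR1 | replication = singlicate | controls = DMSO-only wells and EC80 β-PEA-stimulated wells | reagent = EC80 β-phenethylamine stimulus | read-out basis = percent inhibition of PEA-evoked calcium signal, max/basal emission ratio | schedule = seeding 17-24 h prior, 75-min 37 °C, 30-min RT dye loading | signal = kinetic Fluo-8 calcium fluorescence measurement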
Numbers without * were called inactive; · = no result shown. Rows were chosen to be rich in hits. Some 4.6% of all compounds tested hit in one or more screens of this group.

SMILES | OX1R antag-1 | OX1R antag-2 | CHO parental Ca | TAAR1 ag | GPR7 antagonist | TAAR1 antag
Cc1ccc(CNC(=O)Cn2nnc(C(=O)Nc3cccc(C)c3C)c2N)cc1 | -6.4 | 21.1 | -3.0 | 2.8 | 8.3 | -16.9
COc1ccc(NC(=O)CSc2nc3c(c(-c4cccs4)c2C#N)CN(C)CC3)cc1OC | -11.8 | 6.6 | -8.1 | 1.1 | -13.8 | -2.6
CC(=O)NC(NC(=S)Nc1ccc(S(N)(=O)=O)cc1)C(Cl)(Cl)Cl (stereo unspecified) | -16.3 | 21.6 | 10.7 | -1.5 | -12.6 | -18.1
CCC(=O)N[C@H]1C=C[C@H](CC(=O)OC)O[C@@H]1CO | · | · | · | 0.1 | · | 7.3
O=C(NCCCn1ccnc1)/C(=C/c1ccccc1)NC(=O)c1ccccc1 | -1.7 | 14.5 | 11.7 | 0.9 | 4.2 | -7.3
Cn1c(=O)c2c(ncn2CC(=O)OCCCC(=O)c2ccc(Br)cc2)n(C)c1=O | 38.4 | 17.8 | 34.7* | 4.4 | · | -10.3
Cc1cc(C)c(NC(=S)NC(NC(=O)c2ccccc2)C(Cl)(Cl)Cl)c(C)c1 (stereo unspecified) | 6.3 | 44.8 | 2.9 | 8.8 | -0.5 | 12.8
O=C(NCCCN1CCOCC1)c1[nH]c(C(F)(F)F)nc1-c1ccccc1 | · | · | · | -0.3 | · | 9.9
CCOc1ccc2cc(S(=O)(=O)n3ccnc3C)ccc2c1 | -3.0 | 15.0 | 16.1 | 1.6 | -0.2 | -0.4
COc1cc(OC)cc(C(=O)OCC(=O)NCCCc2ccccc2)c1 | -15.2 | -5.0 | -13.4 | 0.2 | 5.0 | -18.8
CCCc1c(-c2cccc(Cl)c2)ncn1CCc1ccccc1OC | · | · | · | 18.9 | · | 53.2*
COc1ccc(C(=O)N2CCC(C)(C(=O)NS(=O)(=O)C3CC3)C2)c(OC)c1 (stereo unspecified) | · | · | · | 1.8 | · | -22.6
Cc1ccc(NC(=O)C[n+]2ccn(C3=C([O-])c4ccccc4C3=O)c2)cc1 | -6.7 | 40.0 | -2.2 | 43.2* | -24.8 | 11.4
C=CCNC(=S)N(C)[C@H]1C[C@H]2c3[nH]c4c(-c5ccccc5)cccc4c3CCN2C(=O)[C@H]1[C@H](C)O | · | · | · | 14.8 | · | 37.7
CC(C)COP(=O)(OCC(C)C)C(Nc1ccccc1)c1ccc(F)cc1 (stereo unspecified) | -22.4 | 17.0 | -50.5 | 2.7 | 18.3* | 31.6
Cc1[nH]c2ccccc2c1CC(=O)Nc1ccc(Nc2ccncc2)cc1 | · | · | · | 3.0 | · | -15.8
CCOC(=O)C1(C)CCN1C(=O)c1ccc2ccccc2c1 (stereo unspecified) | · | · | · | 2.9 | · | -15.3
CCOC(=O)N1CCC2(CC1)CC(=O)c1cc(O)ccc1O2 | -0.7 | 19.1 | -8.9 | 2.8 | 18.0* | -11.3
CC1CCCC(NCC(O)COC(c2ccc(F)cc2)c2ccc(F)cc2)C1C (stereo unspecified) | -5.8 | -1.7 | 7.0 | 29.7 | 56.5* | 16.8
NC(c1csc(Nc2ccc(C(=O)c3ccccc3)cc2)n1)C1CCCCC1 (stereo unspecified) | · | · | · | 45.6* | · | 41.4
O=C1c2ccccc2-c2onc3ccc(Oc4ccccc4)c1c23 | -9.2 | 14.6 | 0.7 | 43.2* | -5.0 | 66.8*
CCN(CC(=O)Nc1ccc(OC)cc1)C(=O)c1cc(-c2cccs2)nn1-c1ccccc1 | -8.4 | 8.9 | -8.3 | 9.8 | · | 61.6*
CC(=O)NC(=S)c1c(N)n(Cc2ccccc2)c(=O)n(C)c1=O | -38.6 | 4.2 | -7.5 | · | 20.6* | ·
CC(O)c1nc2cc([N+](=O)[O-])ccc2n1Cc1ccccc1 (stereo unspecified) | -9.4 | 12.3 | -14.1 | 6.3 | -4.6 | -12.2
O=C(CN1CCOCC1)N1CCN(c2ccc([N+](=O)[O-])cc2)CC1 | -4.3 | 75.0* | -2.6 | 5.0 | -15.4 | 7.4
SMILES | OX1R antag-1 | OX1R antag-2 | CHO parental Ca | TAAR1 ag | GPR7 antagonist | TAAR1 antag
OC(COc1ccc(Br)cc1)CN1CCC(Cc2ccccc2)CC1 (stereo unspecified) | -10.9 | 11.2 | -15.8 | 41.7* | 9.3 | -11.6
COC(=O)c1cc2c(c3c4cc(F)ccc4n(S(=O)(=O)c4cccc(C)c4)c13)C(=O)N(Cc1ccco1)C2 | · | · | · | 1.5 | · | -32.4
O=C(O)CCCC[n+]1ccccc1 | · | · | · | 2.3 | · | -16.0
NC(Cc1ccc(C(F)(F)F)cc1)c1csc(Nc2ccccn2)n1 (stereo unspecified) | · | · | · | 46.1* | · | 8.2
COc1ccc(N=C2NC(=O)S/C2=C\c2ccc(N(C)C)cc2)cc1 | 35.9 | 11.9 | 37.2* | 27.1 | 4.3 | 57.6*
COc1ccccc1N1CCN(C(=O)c2cc3cc(C)ccc3[nH]2)CC1 | -18.0 | -10.9 | -6.5 | 1.2 | -2.4 | -13.7
O=S(=O)(Nc1ccc2c(c1)OCCO2)c1ccc2oc3ccccc3c2c1 | -4.0 | 64.5* | 19.6 | 8.0 | -8.7 | -10.3
COC(=O)[C@]12CCCCC=C1N(Cc1cccc3ccccc13)C(=O)[C@H](CC(=O)N1CCSCC1)C2 | · | · | · | 12.0 | · | 52.5*
COc1ccccc1N1CCN(c2ccc3c(c2)S(=O)(=O)c2cccc(C(=O)NCC4CC4)c2C3=O)CC1 | · | · | · | 13.0 | · | 53.8*
Cc1ccc2c(c1)c1c(n2CC(O)CNC(C)(C)C)CCCC1 (stereo unspecified) | · | · | · | 10.0 | 21.4* | 0.0
O=C(NCc1cccc(C(F)(F)F)c1)c1cc(Cl)ccc1Cl | -22.7 | 10.1 | -16.5 | -0.3 | 4.1 | 18.4
COc1cc2c(c(OC3OC(CO)C(O)C(O)C3O)c1)C(=O)CC(c1ccc(O)cc1)O2 (stereo unspecified) | · | · | · | 1.0 | · | -0.3
c1cncc(-c2csc(-c3cccnc3)n2)c1 | -1.1 | 9.1 | 1.5 | 0.3 | 0.9 | 7.8
CCCOc1ccc(NC(=O)c2c(-c3ccccc3)noc2C)cc1 | -18.9 | 0.8 | -16.6 | -3.4 | -11.0 | 2.2
Nc1ncnc2c1ncn2[C@@H]1O[C@H](C(=O)N[C@@H](CCc2ccccc2)C(=O)O)[C@@H](O)[C@H]1O | · | · | · | 1.1 | · | -9.5
COC(=O)c1ccc2nc(-c3ccco3)c(Cc3ccsc3)n2c1 | · | · | · | 0.8 | · | -19.0
C=CCN1C(=O)/C(=C\C=C2\N(C)c3ccccc3C2(C)C)SC1=S | 1.4 | 4.8 | 6.0 | 19.2 | -4.1 | 33.8
Cc1ccc(S(=O)(=O)Nc2ccncc2)c(C)c1 | -7.3 | 4.6 | -9.7 | 2.9 | -4.3 | -2.6
COc1ccc(C(C)=O)cc1Cn1c(C)c(C(=O)NCc2cccc(C)c2)sc1=O | · | · | · | -0.4 | · | 13.5
COC(=O)N/N=C/c1cc(OC)c(O)c([N+](=O)[O-])c1 | -17.5 | 51.3* | -4.5 | 2.9 | -2.2 | 3.4
O=C(Nc1cccc([N+](=O)[O-])c1)Nc1ccc2c(c1)CCC2 | 4.8 | 61.6* | 43.2* | 2.5 | 19.2 | 30.9
